Laboratory results reported in ChEMBL document CHEMBL4033712, “Synthesis and biological evaluation of new C-12(α/β)-(N-) sulfamoyl-phenylamino-14-deoxy-andrographolide derivatives as potent anti-cancer agents” (Bioorg Med Chem Lett, 2017).

Columns and labels:
Type in all cases: functional
CCRF-CEM = assay: Growth inhibition of human CCRF-CEM cells incubated for 48 hrs by sulforhodamine B assay
Summary of the method: (§1)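 NCI-60 five-dose screen at 0.01, 0.1, 1, 10 and 100 µM, 48 h incubation, sulforhodamine B end point. GI50 (50% decrease in net growth), TGI (total growth inhibition) and LC50 (net 50% loss of initial cells) taken from log concentration versus % growth inhibition curves.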

K562 = assay: Growth inhibition of human K562 cells incubated for 48 hrs by sulforhodamine B assay; details: K562, 48 h; summary of the method: as §1
SR = assay: Growth inhibition of human SR cells incubated for 48 hrs by sulforhodamine B assay
Summary of the method: (§2)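 NCI 60 human tumour cell line panel, five-dose study at 0.01, 0.1, 1, 10 and 100 µM, 48 h incubation. Sulforhodamine B protein-binding dye end point. GI50 (50% decrease in net cell growth), TGI (total growth inhibition) and LC50 (net 50% loss of initial cells) read from log concentration versus % growth inhibition curves.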

HOP-62 = assay: Growth inhibition of human HOP62 cells incubated for 48 hrs by sulforhodamine B assay; details: HOP-62, 48 h; summary of the method: as §1
HOP-92 [1] = assay: Growth inhibition of human HOP92 cells incubated for 48 hrs by sulforhodamine B assay; details: HOP-92, 48 h; summary of the method: as §1
NCI-H226 = assay: Growth inhibition of human NCI-H226 cells incubated for 48 hrs by sulforhodamine B assay; details: NCI-H226, 48 h; summary of the method: as §1
NCI-H460 = assay: Growth inhibition of human NCI-H460 cells incubated for 48 hrs by sulforhodamine B assay; details: NCI-H460, 48 h; summary of the method: as §1
COLO 205 = assay: Growth inhibition of human COLO205 cells incubated for 48 hrs by sulforhodamine B assay; details: COLO 205, 48 h; summary of the method: as §1
HCT-116 = assay: Growth inhibition of human HCT116 cells incubated for 48 hrs by sulforhodamine B assay; details: HCT-116, 48 h; summary of the method: as §1
KM12 = assay: Growth inhibition of human KM12 cells incubated for 48 hrs by sulforhodamine B assay; details: KM12, 48 h; summary of the method: as §1
SW-620 = assay: Growth inhibition of human SW620 cells incubated for 48 hrs by sulforhodamine B assay; details: SW-620, 48 h; summary of the method: as §2
SF-268 = assay: Growth inhibition of human SF268 cells incubated for 48 hrs by sulforhodamine B assay; details: SF-268, 48 h; summary of the method: as §2
SF-295 = assay: Growth inhibition of human SF295 cells incubated for 48 hrs by sulforhodamine B assay; details: SF-295, 48 h; summary of the method: as §2
SNB-75 = assay: Growth inhibition of human SNB75 cells incubated for 48 hrs by sulforhodamine B assay; details: SNB-75, 48 h; summary of the method: as §2
U-251 = assay: Growth inhibition of human U251 cells incubated for 48 hrs by sulforhodamine B assay; details: U-251, 48 h; summary of the method: as §2
MDA-MB-435 = assay: Growth inhibition of human MDA-MB-435 cells incubated for 48 hrs by sulforhodamine B assay; details: MDA-MB-435, 48 h; summary of the method: as §1
SK-MEL-2 = assay: Growth inhibition of human SK-MEL-2 cells incubated for 48 hrs by sulforhodamine B assay; details: SK-MEL-2, 48 h; summary of the method: as §2
SK-MEL-5 = assay: Growth inhibition of human SK-MEL-5 cells incubated for 48 hrs by sulforhodamine B assay; details: SK-MEL-5, 48 h; summary of the method: as §2
UACC-257 = assay: Growth inhibition of human UACC257 cells incubated for 48 hrs by sulforhodamine B assay; details: UACC-257, 48 h; summary of the method: as §2
ACHN = assay: Growth inhibition of human ACHN cells incubated for 48 hrs by sulforhodamine B assay; summary of the method: as §1
CAKI-1 = assay: Growth inhibition of human Caki1 cells incubated for 48 hrs by sulforhodamine B assay; details: CAKI-1, 48 h; summary of the method: as §1
RXF 393 = assay: Growth inhibition of human RXF393 cells incubated for 48 hrs by sulforhodamine B assay; details: RXF 393, 48 h; summary of the method: as §2
TK-10 = assay: Growth inhibition of human TK10 cells incubated for 48 hrs by sulforhodamine B assay; details: TK-10, 48 h; summary of the method: as §2
PC-3 = assay: Growth inhibition of human PC3 cells incubated for 48 hrs by sulforhodamine B assay; details: PC-3, 48 h; summary of the method: as §1
Hs-578T = assay: Growth inhibition of human Hs 578T cells incubated for 48 hrs by sulforhodamine B assay; summary of the method: as §1
BT-549 = assay: Growth inhibition of human BT549 cells incubated for 48 hrs by sulforhodamine B assay; details: BT-549, 48 h; summary of the method: as §1
T47D = assay: Growth inhibition of human T47D cells incubated for 48 hrs by sulforhodamine B assay; summary of the method: as §2
HOP-92 [2] = assay: Anticancer activity against human HOP92 cells assessed as cell growth at 10 uM after 48 hrs by sulforhodamine B assay relative to control; details: HOP-92, 48 h, read-out: Activity
Summary of the method: (§3)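 Single-dose NCI-60 panel screen: compound added at 10 µM and the culture incubated 48 h. The end point was read by protein staining with sulforhodamine B. The value is percent growth of treated cells relative to untreated control cells, reported as a mean graph across the panel.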

SF-539 = assay: Anticancer activity against human SF539 cells assessed as cell growth at 10 uM after 48 hrs by sulforhodamine B assay relative to control; details: SF-539, 48 h, read-out: Activity; summary of the method: as §3
[3] = read-out: LC50 (the source's name)

## C=C1CC[C@@H]2[C@](C)(COC(C)=O)[C@H](OC(C)=O)CC[C@@]2(C)[C@H]1CC(Nc1ccc(S(=O)(=O)Nc2nccc(C)n2)cc1)C1=CCOC1=O (stereo partly drawn)
CCRF-CEM
  GI50: 7.3 nM
  TGI: 3.09 µM
CCRF-CEM; [3]
  CC50: > 100 µM
K562
  GI50: 2970 nM
  TGI: 21.7 µM
K562; [3]
  CC50: > 100 µM
SR
  GI50: 750 nM
  TGI: > 100 µM
SR; [3]
  CC50: > 100 µM
HOP-62
  GI50: 10.3 µM
  TGI: 22.5 µM
HOP-62; [3]
  CC50: 49.3 µM
HOP-92 [1]
  GI50: 6.24 µM
  TGI: 18.9 µM
HOP-92 [1]; [3]
  CC50: 44.5 µM
NCI-H226
  GI50: 2330 nM
  TGI: 5.91 µM
NCI-H226; [3]
  CC50: > 100 µM
NCI-H460
  GI50: 4.88 µM
  TGI: 18.3 µM
NCI-H460; [3]
  CC50: 53.9 µM
COLO 205
  GI50: 2090 nM
  TGI: 4.66 µM
COLO 205; [3]
  CC50: 11.9 µM
HCT-116
  GI50: 1600 nM
  TGI: 3.56 µM
HCT-116; [3]
  CC50: 7.96 µM
KM12
  GI50: 4.59 µM
  TGI: 16.4 µM
KM12; [3]
  CC50: 44.4 µM
SW-620
  GI50: 1600 nM
  TGI: 3.68 µM
SW-620; [3]
  CC50: 8.48 µM
SF-268
  GI50: 6.19 µM
  TGI: 20.9 µM
SF-268; [3]
  CC50: 54.2 µM
SF-295
  GI50: 12.4 µM
  TGI: 25.6 µM
SF-295; [3]
  CC50: 52.9 µM
SNB-75
  GI50: 2690 nM
  TGI: 14.9 µM
SNB-75; [3]
  CC50: 38.6 µM
U-251
  GI50: 3.17 µM
  TGI: 10.7 µM
U-251; [3]
  CC50: 33.3 µM
MDA-MB-435
  GI50: 2920 nM
  TGI: 10.4 µM
MDA-MB-435; [3]
  CC50: 34.2 µM
SK-MEL-2
  GI50: 6.01 µM
  TGI: 20 µM
SK-MEL-2; [3]
  CC50: 52.1 µM
SK-MEL-5
  GI50: 3.79 µM
  TGI: 14 µM
SK-MEL-5; [3]
  CC50: 41.2 µM
UACC-257
  GI50: 4.8 µM
  TGI: 16.4 µM
UACC-257; [3]
  CC50: 42.8 µM
ACHN
  GI50: 3.64 µM
  TGI: 13 µM
ACHN; [3]
  CC50: 38.4 µM
CAKI-1
  GI50: 3.56 µM
  TGI: 12.5 µM
CAKI-1; [3]
  CC50: 35.5 µM
RXF 393
  GI50: 2330 nM
  TGI: 4.18 µM
RXF 393; [3]
  CC50: 7.49 µM
TK-10
  GI50: 4.94 µM
  TGI: 15.8 µM
TK-10; [3]
  CC50: 40.4 µM
PC-3
  GI50: 4.46 µM
  TGI: 15.7 µM
PC-3; [3]
  CC50: 43.3 µM
Hs-578T
  GI50: 6.65 µM
  LC50: > 100 µM
  TGI: 43 µM
BT-549
  GI50: 2300 nM
  TGI: 5.61 µM
BT-549; [3]
  CC50: 18.7 µM
T47D
  GI50: 2770 nM
  TGI: 8.33 µM
T47D; [3]
  CC50: > 100 µM
HOP-92 [2]
  growth at 10 µM: 71.6%
SF-539
  growth at 10 µM: -62.7%
